In ChEMBL document CHEMBL1154934, “Identification of piperazine-bisamide GHSR antagonists for the treatment of obesity” (Bioorg Med Chem Lett, 2010) one finds Activity and IC50 data, which are given here for 18 compounds.

For assay [1], the target named is Growth hormone secretagogue receptor type 1 (Rattus norvegicus) (UniProt O08725). Put plainly: Agonist activity at rat GHSR expressed in CHO cells assessed as increase in ghrelin-induced [3H]IP accumulation at 10 uM after 1 hr by scintillation counting relative to ghrelin. Type of assay: functional, cell-based. In short, it runs like this:
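CHO cells stably expressing human or rat GHSR labelled 12 h with 3H-inositol (1 µCi/mL in DMEM), then exposed to ghrelin or compound at 37 °C for 1.0 h. Lysis with 20 mM formic acid, 4 °C, 4 h. Extract taken onto SPA beads, 12 h in the dark, then radioactivity counted. IP accumulation expressed as % of maximal ghrelin response at 10, 1.0 and 0.1 µM.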

For assay [2], the target named is Growth hormone secretagogue receptor type 1 (Homo sapiens, UniProt Q92847). Put plainly: Antagonist activity at human GHSR expressed in CHOK1 cells assessed as inhibition of ghrelin-induced intracellular calcium flux by aequorin flash luminescence assay. Type of assay: functional, cell-based, CHO-K1. The essentials: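 Aequorin flash luminescence in CHO-K1 cells stably co-expressing human ghrelin receptor and aequorin. […] IC50 values are means of three determinations.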
Chain of Growth hormone secretagogue receptor type 1 (Q92847 whole entry): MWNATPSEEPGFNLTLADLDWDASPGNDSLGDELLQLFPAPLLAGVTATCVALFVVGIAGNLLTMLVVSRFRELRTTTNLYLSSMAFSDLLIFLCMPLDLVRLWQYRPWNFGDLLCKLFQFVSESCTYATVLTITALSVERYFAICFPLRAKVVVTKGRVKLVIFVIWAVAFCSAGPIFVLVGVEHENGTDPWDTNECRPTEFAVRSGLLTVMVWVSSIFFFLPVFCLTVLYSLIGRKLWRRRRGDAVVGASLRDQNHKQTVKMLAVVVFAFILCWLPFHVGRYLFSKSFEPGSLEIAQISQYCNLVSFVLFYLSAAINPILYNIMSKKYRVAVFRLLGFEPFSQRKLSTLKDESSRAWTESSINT
A general note: A change in cytosolic calcium serves as a functional read-out for many receptors and channels.

Chain of Growth hormone secretagogue receptor type 1 (Rattus norvegicus) (O08725 whole entry): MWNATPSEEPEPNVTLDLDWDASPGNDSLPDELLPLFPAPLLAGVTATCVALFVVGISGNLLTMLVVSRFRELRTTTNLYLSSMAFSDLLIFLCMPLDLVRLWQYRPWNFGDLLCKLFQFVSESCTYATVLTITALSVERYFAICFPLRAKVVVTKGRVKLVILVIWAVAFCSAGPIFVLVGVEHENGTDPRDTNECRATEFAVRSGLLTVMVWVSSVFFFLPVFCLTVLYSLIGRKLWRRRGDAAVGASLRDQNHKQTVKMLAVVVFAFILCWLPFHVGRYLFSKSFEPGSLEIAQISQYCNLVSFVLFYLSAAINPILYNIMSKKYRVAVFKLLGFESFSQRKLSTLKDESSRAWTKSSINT

With `Cc1noc(C)c1-c1ccc(C(=O)N2CCN(C(=O)c3ccc4cc[nH]c4c3)[C@@H](C)C2)cc1`, the Activity in assay [1] turned out to be 5%. In assay [2], the half-inhibitory concentration (IC50) (usually the midpoint of a concentration-inhibition curve) is 245 nM.
For `COc1cccc(-c2ccc(C(=O)N3CCN(C(=O)c4ccc5cc[nH]c5c4)C[C@H]3C)cc2)c1`, the half-inhibitory concentration (IC50) in assay [2] was 68 nM.
Regarding `O=C(c1ccc(-c2ccccc2)cc1)N1CCCN(C(=O)c2ccc3cc[nH]c3c2)CC1`, in assay [2], the concentration for half-maximal inhibition (IC50) was found to be 6500 nM.
Consider `C[C@H]1CN(C(=O)c2ccc(N3CCOCC3)cc2)CCN1C(=O)c1ccc2cc[nH]c2c1`, for which, in assay [2], the IC50 was 339 nM.
Turning to `Cc1ccccc1-c1ccc(C(=O)N2CCN(C(=O)c3ccc4cc[nH]c4c3)[C@@H](C)C2)cc1F`, the Activity in assay [1] amounted to 16%. Also, the IC50 in assay [2] is 9 nM.
In the case of `C[C@H]1CN(C(=O)c2ccc(-c3ccccc3Cl)cn2)CCN1C(=O)c1ccc2cc[nH]c2c1`, in assay [1], the Activity came out at 18%. The half-inhibitory concentration (IC50) in assay [2] turned out to be 37.2 nM.
Take `C[C@H]1CN(C(=O)c2ccc(-c3cccnc3)cc2)CCN1C(=O)c1ccc2cc[nH]c2c1`: the Activity in assay [1] stood at 21%. Further, the concentration for half-maximal inhibition (IC50) in assay [2] was 143 nM.
The matching figures for `Cc1cc(-c2ccccc2)ccc1C(=O)N1CCN(C(=O)c2ccc3cc[nH]c3c2)[C@@H](C)C1`: 36% and 14.3 nM.
Regarding `C[C@H]1CN(C(=O)c2ccc(-c3ccncc3)cc2)CCN1C(=O)c1ccc2cc[nH]c2c1`, the Activity in assay [1] was -2%. Also, the IC50 in assay [2] worked out at 12.7 nM.
Take `C[C@H]1CN(C(=O)c2ccc(-c3ccccc3)nc2)CCN1C(=O)c1ccc2cc[nH]c2c1`: in assay [1], the Activity is 19%. In addition, in assay [2], the 50% inhibitory concentration (IC50) was found to be 20 nM.
Turning to `C[C@H]1CN(C(=O)c2ccc(-c3ccccc3)cc2F)CCN1C(=O)c1ccc2cc[nH]c2c1`, in assay [1], the Activity was found to be 43%. For the same compound, the IC50 in assay [2] was 17.7 nM.
As to `C[C@H]1CN(C(=O)c2ccc(-c3ccccc3Cl)nc2)CCN1C(=O)c1ccc2cc[nH]c2c1`, in assay [1], the Activity was 14%. For the same compound, in assay [2], the IC50 amounted to 13 nM.
For `C[C@H]1CN(C(=O)c2csc(-c3ccccc3F)n2)CCN1C(=O)c1ccc2cc[nH]c2c1` the same measures were 14% and 33.7 nM.
Regarding `COc1cccc(-c2ccc(C(=O)N3CCN(C(=O)c4ccc5cc[nH]c5c4)C[C@@H]3C)cc2)c1`, the IC50 in assay [2] turned out to be 280 nM.
In the case of `C[C@H]1CN(C(=O)c2ccc(-c3cn[nH]c3)cc2)CCN1C(=O)c1ccc2cc[nH]c2c1`, the Activity in assay [1] came out at 17%. Moreover, the concentration for half-maximal inhibition (IC50) in assay [2] stood at 123 nM.
In the case of `C[C@H]1CN(C(=O)c2ccc(-c3cncs3)cc2)CCN1C(=O)c1ccc2cc[nH]c2c1`, in assay [1], the Activity amounted to 5%. Moreover, the IC50 in assay [2] turned out to be 65 nM.
In the case of `C[C@H]1CN(C(=O)c2ccc(-c3ccccn3)cc2)CCN1C(=O)c1ccc2cc[nH]c2c1`, in assay [1], the Activity came out at 12%. In addition, the IC50 in assay [2] is 42.2 nM.
`COc1cccc(-c2ccc(C(=O)N3CCN(C(=O)c4ccc5cc[nH]c5c4)CC3)cc2)c1`: the half-inhibitory concentration (IC50) in assay [2] stood at 25 nM.
